Reference: ChEMBL document CHEMBL5131497, “Design, Synthesis, and Characterization of TNP-2198, a Dual-Targeted Rifamycin-Nitroimidazole Conjugate with Potent Activity against Microaerophilic and Anaerobic Bacterial Pathogens” (J Med Chem, 2022)
≈ marks a conversion by molar mass, not a printed value.

Columns and labels:
[1] = test system: Gardnerella vaginalis; experiment: Antibacterial activity against Gardnerella vaginalis ATCC 49145; format: functional
[2] = test system: Clostridioides difficile; experiment: Antibacterial activity against Clostridioides difficile CB1921 ATCC BAA1382 at 1:1 compound to rifampicin molar ratio measured after 3 days in presence of rifampicin; format: functional; conditions: CB1921 ATCC BAA1382, 72 h, time 3 day
[3] = test system: Gardnerella vaginalis; experiment: Antibacterial activity against Gardnerella vaginalis ATCC 14018; format: functional
[4] = test system: Helicobacter pylori; experiment: Antibacterial activity against metronidazole/rifampicin-resistant Helicobacter pylori CB1893 harboring rpoBL525I/D530N/rdxAR16S mutant at 1:1 compound to rifampicin molar ratio measured after 5 days in presence of rifampicin by agar dilution method; format: functional; conditions: CB1893, 120 h, time 5 day
Method in brief: (§1)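 Agar dilution MIC per CLSI. Resistant derivatives of wild-type ATCC 700392 carrying defined rpoB/rdxA mutations. Test agent combined 1:1 molar with the partner drug. Agents prepared from 100× stocks and serially 2-fold diluted into Mueller–Hinton agar containing 5% v/v aged (≥2 weeks) sheep blood. Plates incubated 5 days at 35 °C under a microaerobic atmosphere from a gas-generating system.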

[5] = test system: Helicobacter pylori; experiment: Antibacterial activity against Helicobacter pylori ATCC 700392 at 1:1 compound to rifabutin molar ratio measured after 5 days in presence of rifabutin by agar dilution method; format: functional; conditions: ATCC 700392, 120 h, time 5 day
Method in brief: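 Agar dilution per CLSI. Wild-type H. pylori ATCC 700392 (CB1531). Drugs prepared from 100× stocks as 2-fold dilutions in Mueller–Hinton agar with aged (≥2 weeks) sheep blood (5% v/v). Combinations were at 1:1 molar ratio. MIC read after 5 days at 35 °C under microaerobic atmosphere from a campylobacter gas-generating system.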

[6] = test system: Clostridioides difficile; experiment: Antibacterial activity against rifampicin-resistant Clostridioides difficile harboring rpoBQ489K mutant; format: functional
[7] = test system: Fusobacterium nucleatum; experiment: Antibacterial activity against Fusobacterium nucleatum ATCC 10953; format: functional
[8] = test system: Bacteroides uniformis; experiment: Antibacterial activity against Bacteroides uniformis MMX 1277; format: functional
[9] = test system: Clostridioides difficile; experiment: Antibacterial activity against rifampicin/fluoroquinolone-resistant Clostridioides difficile CB1942 harboring rpoBQ489K/gyrAD71Y/T82A mutant at 1:1 compound to rifampicin molar ratio measured after 3 days in presence of rifampicin; format: functional; conditions: CB1942, 72 h, time 3 day
[10] = test system: Fannyhessea vaginae; experiment: Antibacterial activity against Atopobium vaginae BAA-55; format: functional
[11] = test system: Porphyromonas asaccharolytica; experiment: Antibacterial activity against metronidazole-resistant Prevotella asaccharolytica MMX 3552; format: functional
[12] = test system: Helicobacter pylori; experiment: Antibacterial activity against metronidazole-resistant Helicobacter pylori CB1573 harboring rdxAR16S mutant measured after 5 days by agar dilution method; format: functional; conditions: CB1573, 120 h, time 5 day
Method in brief: (§2)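 Agar dilution per CLSI. Wild-type ATCC 700392 (CB1531) and its derivatives carry defined resistance determinants. Drugs, alone or in 1:1 molar mixtures, were diluted 2-fold from 100× stocks into Mueller–Hinton agar with aged (≥2 weeks) sheep blood (5% v/v). MIC read after 5 days at 35 °C under microaerobic conditions from a campylobacter gas-generating system.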

[13] = test system: Helicobacter pylori; experiment: Antibacterial activity against Helicobacter pylori clinical isolate USA; format: functional
[14] = test system: Clostridioides difficile; experiment: Antibacterial activity against fluoroquinolone-resistant Clostridioides difficile CB1941 harboring gyrAD71Y/T82A mutant at 1:1 compound to rifampicin molar ratio measured after 3 days in presence of rifampicin; format: functional; conditions: CB1941, 72 h, time 3 day
[15] = test system: Helicobacter pylori; experiment: Antibacterial activity against rifampicin-resistant Helicobacter pylori CB1614 harboring rpoBL525I/D530N at 1:1 compound to rifampicin molar ratio measured after 5 days in presence of rifampicin by agar dilution method; format: functional; conditions: CB1614, 120 h, time 5 day; method in brief: as §2
[16] = test system: Gardnerella vaginalis; experiment: Antibacterial activity against Gardnerella vaginalis clinical isolate USA; format: functional
[17] = test system: Helicobacter pylori; experiment: Antibacterial activity against metronidazole-resistant Helicobacter pylori CB1573 harboring rdxAR16S mutant at 1:1 compound to rifabutin molar ratio measured after 5 days in presence of rifabutin by agar dilution method; format: functional; conditions: CB1573, 120 h, time 5 day; method in brief: as §2
[18] = test system: Helicobacter pylori; experiment: Antibacterial activity against metronidazole/rifampicin-resistant Helicobacter pylori CB1771 harboring rpoBL525I/D530N/rdxAE75stop mutant at 1:1 compound to rifampicin molar ratio measured after 5 days in presence of rifampicin by agar dilution method; format: functional; conditions: CB1771, 120 h, time 5 day; method in brief: as §1
[19] = test system: Actinomyces naeslundii; experiment: Antibacterial activity against Actinomyces naeslundii ATCC 1210; format: functional
[20] = test system: Helicobacter pylori; experiment: Antibacterial activity against Helicobacter pylori clinical isolate China; format: functional
[21] = test system: Phocaeicola vulgatus; experiment: Antibacterial activity against metronidazole-resistant Bacteroides vulgatus 3490; format: functional
[22] = test system: Syrian golden hamster; experiment: Antibacterial activity against Clostridioides difficile UNT-103-1 infected in Syrian hamster assessed as mortality at 100 mg/kg, po administered once a daily for 5 days after 18 hrs post 10 mg/kg clindamycin treatment and measured upto 21 days; format: functional, Mesocricetus auratus; conditions: time <= 21 day
Method in brief: (§3)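 Male Golden Syrian hamsters (80-90 g), housed singly, were gavaged with C. difficile UNT103-1 grown in sporulation medium broth and diluted to OD600 1 in prereduced broth. […] From 18 h later, drug or vehicle was given by oral gavage once daily for 5 days. Survival was recorded through day 21.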

[23] = test system: Campylobacter gracilis; experiment: Antibacterial activity against Bacteroides gracilis ATCC 33236 MMX 1270; format: functional
[24] = test system: Helicobacter pylori; experiment: Antibacterial activity against rifampicin resistant Helicobacter pylori harboring rpoBL525I/D530N mutant; format: functional
[25] = test system: Peptostreptococcus sp.; experiment: Antibacterial activity against Peptostreptococcus magnus ATCC 14956; format: functional
[26] = test system: Clostridioides difficile; experiment: Antibacterial activity against rifampicin/fluoroquinolone-resistant Clostridioides difficile CB1940 harboring rpoBQ489K/gyrAA118S mutant at 1:1 compound to rifampicin molar ratio measured after 3 days in presence of rifampicin; format: functional; conditions: CB1940, 72 h, time 3 day
[27] = test system: Staphylococcus aureus; experiment: Antibacterial activity against Staphylococcus aureus ATCC 29213; format: functional
[28] = test system: Helicobacter pylori; experiment: Antibacterial activity against metronidazole/rifampicin-resistant Helicobacter pylori CB1771 harboring rpoBL525I/D530N/rdxAE75stop mutant measured after 5 days by agar dilution method; format: functional; conditions: CB1771, 120 h, time 5 day; method in brief: as §2
[29] = test system: Helicobacter pylori; experiment: Antibacterial activity against rifampicin-resistant Helicobacter pylori CB1902 harboring rpoBV149F mutant at 1:1 compound to rifampicin molar ratio measured after 5 days in presence of rifampicin by agar dilution method; format: functional; conditions: CB1902, 120 h, time 5 day; method in brief: as §2
[30] = test system: Veillonella parvula; experiment: Antibacterial activity against Veillonella parvula ATCC 17745 MMX 1272; format: functional
[31] = test system: Helicobacter pylori; experiment: Antibacterial activity against metronidazole/rifampicin-resistant Helicobacter pylori CB1893 harboring rpoBL525I/D530N/rdxAR16S mutant measured after 5 days by agar dilution method; format: functional; conditions: CB1893, 120 h, time 5 day; method in brief: as §2
[32] = test system: Clostridioides difficile; experiment: Antibacterial activity against fluoroquinolone-resistant Clostridioides difficile CB1939 at 1:1 compound to rifampicin molar ratio measured after 3 days in presence of rifampicin; format: functional; conditions: CB1939, 72 h, time 3 day
[33] = test system: Helicobacter pylori; experiment: Antibacterial activity against rifampicin-resistant Helicobacter pylori CB1903 harboring rpoBD530V mutant at 1:1 compound to rifabutin molar ratio measured after 5 days in presence of rifabutin by agar dilution method; format: functional; conditions: CB1903, 120 h, time 5 day
Method in brief: (§4)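 Agar dilution per CLSI: two-fold serial dilutions from 100× stocks in Mueller–Hinton agar with aged (≥2 weeks) sheep blood (5% v/v). Strains were wild-type ATCC 700392 (CB1531) and derived mutants carrying defined resistance determinants. MIC was read after 5 days at 35 °C under microaerobic conditions from a campylobacter gas-generating system. Routine culture was on TSA with 5% sheep blood.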

[34] = test system: Clostridioides difficile; experiment: Antibacterial activity against rifampicin-resistant Clostridioides difficile CB1934 harboring rpoBQ489K mutant at 1:1 compound to rifampicin molar ratio measured after 3 days in presence of rifampicin; format: functional; conditions: CB1934, 72 h, time 3 day
[35] = test system: Bacteroides fragilis; experiment: Antibacterial activity against metronidazole-resistant Bacteroides fragilis MMX 3387; format: functional
[36] = test system: Helicobacter pylori; experiment: Antibacterial activity against Helicobacter pylori ATCC 700392 at 1:1 compound to rifampicin molar ratio measured after 5 days in presence of rifampicin by agar dilution method; format: functional; conditions: ATCC 700392, 120 h, time 5 day; method in brief: as §4
[37] = test system: Clostridioides difficile; experiment: Antibacterial activity against Clostridioides difficile clinical isolate USA; format: functional
[38] = test system: Clostridioides difficile; experiment: Antibacterial activity against Clostridioides difficile clinical isolate China; format: functional
[39] = test system: Gardnerella vaginalis; experiment: Antibacterial activity against Gardnerella vaginalis clinical isolate China; format: functional
[40] = test system: Clostridium sporogenes; experiment: Antibacterial activity against Clostridium sporogenes ATCC 19404; format: functional
[41] = test system: Syrian golden hamster; experiment: Antibacterial activity against Clostridioides difficile UNT-103-1 infected in Syrian hamster assessed as mortality at 20 mg/kg, po administered once a daily for 5 days after 18 hrs post 10 mg/kg clindamycin treatment and measured upto 21 days; format: functional, Mesocricetus auratus; conditions: time <= 21 day; method in brief: as §3

Structure (SMILES): Cc1ncc([N+](=O)[O-])n1CCO [METRONIDAZOLE]
- MIC [1]: 4 µg/mL (≈ 23.4 µM)
- MIC [2]: ≤ 0.03 µg/mL
- MIC [3]: 4 µg/mL (≈ 23.4 µM)
- MIC [4]: > 32 µg/mL
- MIC [5]: ≤ 0.002 µg/mL
- MIC [6]: > 8 µg/mL
- MIC [7]: 0.06 µg/mL (≈ 0.351 µM)
- MIC [8]: > 256 µg/mL
- MIC [9]: 2 µg/mL
- MIC [10]: 128 µg/mL (≈ 748 µM)
- MIC [11]: 1 µg/mL (≈ 5.84 µM)
- MIC [12]: 32 µg/mL (≈ 187 µM)
- MIC90 [13]: 128 µg/mL (≈ 748 µM)
- MIC [14]: ≤ 0.03 µg/mL
- MIC [15]: 8 µg/mL
- MIC [16]: ≥ 2 µg/mL
- MIC90 [16]: 64 µg/mL (≈ 374 µM)
- MIC [17]: ≤ 0.002 µg/mL
- MIC [18]: > 32 µg/mL
- MIC [19]: 256 µg/mL (≈ 1500 µM)
- MIC [20]: ≥ 0.25 µg/mL
- MIC90 [20]: ≥ 16 µg/mL
- MIC [21]: 128 µg/mL (≈ 748 µM)
- Activity [22]: 100%
- MIC [23]: > 256 µg/mL
- MIC [24]: > 32 µg/mL
- MIC [25]: 1 µg/mL (≈ 5.84 µM)
- MIC [26]: 2 µg/mL
- MIC [27]: > 32 µg/mL
- MIC [28]: 32 µg/mL (≈ 187 µM)
- MIC [29]: 8 µg/mL
- MIC [30]: 2 µg/mL (≈ 11.7 µM)
- MIC [31]: 32 µg/mL (≈ 187 µM)
- MIC [32]: ≤ 0.03 µg/mL
- MIC [33]: 1 µg/mL
- MIC [34]: 2 µg/mL
- MIC [35]: > 256 µg/mL
- MIC [36]: 0.5 µg/mL
- MIC [37]: 0.12 µg/mL (≈ 0.701 µM)
- MIC [38]: ≤ 0.06 µg/mL
- MIC90 [38]: 0.125 µg/mL (≈ 0.73 µM)
- MIC [39]: ≥ 16 µg/mL
- MIC90 [39]: ≥ 32 µg/mL
- MIC [40]: 0.06 µg/mL (≈ 0.351 µM)

Structure (SMILES): CN[C@H](CC(C)C)C(=O)N[C@H]1C(=O)N[C@@H](CC(N)=O)C(=O)N[C@H]2C(=O)N[C@H]3C(=O)N[C@H](C(=O)N[C@H](C(=O)O)c4cc(O)cc(O)c4-c4cc3ccc4O)[C@H](O)c3ccc(c(Cl)c3)Oc3cc2cc(c3O[C@@H]2O[C@H](CO)[C@@H](O)[C@H](O)[C@H]2O[C@H]2C[C@](C)(N)[C@H](O)[C@H](C)O2)Oc2ccc(cc2Cl)[C@H]1O [VANCOMYCIN]
- Activity [41]: 80%
